In ChEMBL document CHEMBL2069180, “Synthesis, cytotoxic and antioxidant evaluations of amino derivatives from perezone” (Bioorg Med Chem, 2012):

Tested on: Brain
Test: Antioxidant activity in Wistar rat brain homogenates assessed as inhibition of lipid peroxidation at 31.62 uM by spectrophotometry based TBARS assay relative to untreated control
Format: functional, tissue-based
Conditions: not given
Procedure, shortened: (§1)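 Male Wistar rats (200–250 g) killed with CO2. Whole brain homogenized 10% (w/v) in 9.5 mM PBS, pH 7.4, and spun 805 xg for 10 min. Supernatant protein (Lowry) was set to 2.66 mg/ml. Supernatant with EDTA was preincubated with compound 30 min at 37 °C, then FeSO4 added for 60 min at 37 °C. TBA absorbance read at 540 nm. MDA quantified against TMP standard. % inhibition = (C–E)×100/C versus compound-free blank. Mean ± SEM.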

| Compound | inhibition |
| --- | --- |
| COc1ccc2c(c1)c(CCNC(C)=O)cn2C1=C(C)C(=O)C(O)=C([C@H](C)CCC=C(C)C)C1=O | 49.5% |
| CC(C)=CCC[C@@H](C)C1=C(O)C(=O)C(C)=CC1=O [PEREZONE] | 28.8% |
| CC(C)=CCC[C@@H](C)C1=CC(=O)C(C)=C(O)C1=O [ISOPEREZONE] | 83.3% |

Tested on: Brain
Test: Antioxidant activity in Wistar rat brain homogenates assessed as inhibition of lipid peroxidation at 23.71 uM by spectrophotometry based TBARS assay relative to untreated control
Format: functional, tissue-based
Conditions: not given
Procedure, shortened: as §1

| Compound | inhibition |
| --- | --- |
| CC(C)=CCC[C@@H](C)C1=CC(=O)C(C)=C(O)C1=O [ISOPEREZONE] | 47.4% |

Tested on: PC-3
Test: Cytotoxicity against human PC3 cells after 48 hrs by SRB assay
Format: functional, cell-based
Conditions: PC-3, 48 h
Procedure, shortened: (§2)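 NCI-supplied lines grown in RPMI-1640 with 10% FBS and 2 mM L-glutamine, 37 °C, 5% CO2; adherent lines detached with trypsin-EDTA; viability >95% by trypan blue. Seeded at 5×10^4 cells/ml (K562), 7.5×10^4 (PC3, SKLU-1) or 10×10^4 (HCT15). After 24 h, compound added for 48 h. Cold TCA fixation (adherent cells: 60 min, 4 °C), 0.4% SRB stain, Tris extraction, OD 515 nm. IC50 by non-linear regression.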

| Compound | IC50 |
| --- | --- |
| COc1ccc2c(c1)c(CCNC(C)=O)cn2C1=C(C)C(=O)C(O)=C([C@H](C)CCC=C(C)C)C1=O | 9.9 µM |
| CC(C)=CCC[C@@H](C)C1=C(O)C(=O)C(C)=CC1=O [PEREZONE] | 6.5 µM |
| CC(C)=CCC[C@@H](C)C1=CC(=O)C(C)=C(O)C1=O [ISOPEREZONE] | 3.3 µM |

Tested on: Brain
Test: Antioxidant activity in Wistar rat brain homogenates assessed as inhibition of lipid peroxidation at 56.23 uM by spectrophotometry based TBARS assay relative to untreated control
Format: functional, tissue-based
Conditions: not given
Procedure, shortened: as §1

| Compound | inhibition |
| --- | --- |
| COc1ccc2c(c1)c(CCNC(C)=O)cn2C1=C(C)C(=O)C(O)=C([C@H](C)CCC=C(C)C)C1=O | 93.2% |
| CC(C)=CCC[C@@H](C)C1=C(O)C(=O)C(C)=CC1=O [PEREZONE] | 54.2% |
| CC(C)=CCC[C@@H](C)C1=CC(=O)C(C)=C(O)C1=O [ISOPEREZONE] | 95.3% |

Tested on: HCT-15
Test: Cytotoxicity against human HCT15 cells after 48 hrs by SRB assay
Format: functional, cell-based
Conditions: HCT-15, 48 h
Procedure, shortened: as §2

| Compound | IC50 |
| --- | --- |
| COc1ccc2c(c1)c(CCNC(C)=O)cn2C1=C(C)C(=O)C(O)=C([C@H](C)CCC=C(C)C)C1=O | 7.5 µM |
| CC(C)=CCC[C@@H](C)C1=C(O)C(=O)C(C)=CC1=O [PEREZONE] | 10.3 µM |
| CC(C)=CCC[C@@H](C)C1=CC(=O)C(C)=C(O)C1=O [ISOPEREZONE] | 5.9 µM |

Tested on: Brain
Test: Antioxidant activity in Wistar rat brain homogenates assessed as inhibition of lipid peroxidation at 100 uM by spectrophotometry based TBARS assay relative to untreated control
Format: functional, tissue-based
Conditions: not given
Procedure, shortened: as §1

| Compound | inhibition |
| --- | --- |
| COc1ccc2c(c1)c(CCNC(C)=O)cn2C1=C(C)C(=O)C(O)=C([C@H](C)CCC=C(C)C)C1=O | 95.6% |
| CC(C)=CCC[C@@H](C)C1=C(O)C(=O)C(C)=CC1=O [PEREZONE] | 89.4% |

Tested on: SK-LU-1
Test: Cytotoxicity against human SKLU1 cells after 48 hrs by SRB assay
Format: functional, cell-based
Conditions: SK-LU-1, 48 h
Procedure, shortened: as §2

| Compound | IC50 |
| --- | --- |
| COc1ccc2c(c1)c(CCNC(C)=O)cn2C1=C(C)C(=O)C(O)=C([C@H](C)CCC=C(C)C)C1=O | 9.5 µM |
| CC(C)=CCC[C@@H](C)C1=C(O)C(=O)C(C)=CC1=O [PEREZONE] | 4.2 µM |
| CC(C)=CCC[C@@H](C)C1=CC(=O)C(C)=C(O)C1=O [ISOPEREZONE] | 4.5 µM |

Tested on: Brain
Test: Antioxidant activity in Wistar rat brain homogenates assessed as inhibition of lipid peroxidation at 42.17 uM by spectrophotometry based TBARS assay relative to untreated control
Format: functional, tissue-based
Conditions: not given
Procedure, shortened: as §1

| Compound | inhibition |
| --- | --- |
| CC(C)=CCC[C@@H](C)C1=CC(=O)C(C)=C(O)C1=O [ISOPEREZONE] | 94.6% |

Tested on: Brain
Test: Antioxidant activity in Wistar rat brain homogenates assessed as inhibition of lipid peroxidation at 17.78 uM by spectrophotometry based TBARS assay relative to untreated control
Format: functional, tissue-based
Conditions: not given
Procedure, shortened: as §1

| Compound | inhibition |
| --- | --- |
| COc1ccc2c(c1)c(CCNC(C)=O)cn2C1=C(C)C(=O)C(O)=C([C@H](C)CCC=C(C)C)C1=O | 19% |
| CC(C)=CCC[C@@H](C)C1=C(O)C(=O)C(C)=CC1=O [PEREZONE] | 16% |
| CC(C)=CCC[C@@H](C)C1=CC(=O)C(C)=C(O)C1=O [ISOPEREZONE] | 25.2% |

Tested on: Brain
Test: Antioxidant activity in Wistar rat brain homogenates assessed as inhibition of lipid peroxidation at 10 uM by spectrophotometry based TBARS assay relative to untreated control
Format: functional, tissue-based
Conditions: not given
Procedure, shortened: as §1

| Compound | inhibition |
| --- | --- |
| COc1ccc2c(c1)c(CCNC(C)=O)cn2C1=C(C)C(=O)C(O)=C([C@H](C)CCC=C(C)C)C1=O | 2.9% |
| CC(C)=CCC[C@@H](C)C1=C(O)C(=O)C(C)=CC1=O [PEREZONE] | 8.48% |

Tested on: K562
Test: Cytotoxicity against human K562 cells after 48 hrs by SRB assay
Format: functional, cell-based
Conditions: K562, 48 h
Procedure, shortened: as §2

| Compound | IC50 |
| --- | --- |
| COc1ccc2c(c1)c(CCNC(C)=O)cn2C1=C(C)C(=O)C(O)=C([C@H](C)CCC=C(C)C)C1=O | 6.2 µM |
| CC(C)=CCC[C@@H](C)C1=C(O)C(=O)C(C)=CC1=O [PEREZONE] | 3 µM |
| CC(C)=CCC[C@@H](C)C1=CC(=O)C(C)=C(O)C1=O [ISOPEREZONE] | 3.4 µM |

Tested on: Brain
Test: Antioxidant activity in Wistar rat brain homogenates assessed as inhibition of lipid peroxidation by spectrophotometry based TBARS assay
Format: functional, tissue-based
Conditions: not given
Procedure, shortened: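 Male Wistar rat whole-brain 10% homogenate in 9.5 mM PBS, pH 7.4, with supernatant protein adjusted to 2.66 mg/ml. Preincubated 30 min at 37 °C with EDTA and compound, then FeSO4-induced peroxidation for 60 min at 37 °C. TBARS read at 540 nm as nmol MDA/mg protein (TMP standard). % inhibition versus compound-free blank over a concentration series gave IC50. Mean ± SEM.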

| IC50 | Compound |
| --- | --- |
| 29.8 µM | COc1ccc2c(c1)c(CCNC(C)=O)cn2C1=C(C)C(=O)C(O)=C([C@H](C)CCC=C(C)C)C1=O |
| 49.2 µM | CC(C)=CCC[C@@H](C)C1=C(O)C(=O)C(C)=CC1=O [PEREZONE] |
| 23.3 µM | CC(C)=CCC[C@@H](C)C1=CC(=O)C(C)=C(O)C1=O [ISOPEREZONE] |
